Results pooled from the literature.
Compare with care: the assays were run in different laboratories.
Target: Serine/threonine-protein kinase NLK (NLK, Homo sapiens, UniProt Q9UBE8)
Residues used in one study (Q9UBE8 1-527): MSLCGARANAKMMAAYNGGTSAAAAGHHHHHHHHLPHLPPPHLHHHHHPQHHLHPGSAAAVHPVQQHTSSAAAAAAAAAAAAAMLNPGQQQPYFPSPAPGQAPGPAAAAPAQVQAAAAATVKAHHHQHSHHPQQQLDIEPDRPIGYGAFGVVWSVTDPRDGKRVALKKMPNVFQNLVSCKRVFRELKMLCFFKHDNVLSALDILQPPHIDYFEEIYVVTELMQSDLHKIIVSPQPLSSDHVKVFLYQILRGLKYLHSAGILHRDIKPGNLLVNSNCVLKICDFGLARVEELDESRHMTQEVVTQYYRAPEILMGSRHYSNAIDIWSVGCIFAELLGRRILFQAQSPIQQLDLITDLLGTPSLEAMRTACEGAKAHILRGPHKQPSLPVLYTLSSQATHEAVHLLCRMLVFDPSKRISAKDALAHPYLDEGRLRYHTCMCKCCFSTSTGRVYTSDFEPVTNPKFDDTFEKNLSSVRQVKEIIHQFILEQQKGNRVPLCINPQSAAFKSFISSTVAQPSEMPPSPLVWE

CSc1cccnc1N1CCN(Cc2nc3ccccc3[nH]2)CC1
remaining binding (binding, competition with immobilised ligand; 1 µM): 100%

Cc1cnc(NC2CCOCC2)nc1-n1cnc(C(=O)NC(CN)c2cc(F)cc(Cl)c2)c1 (stereo not shown)
remaining activity (enzyme activity, inhibitor, radiometric; 1 µM): 47%

O=C(Nc1cnn(-c2csc(C(=O)NC3COC3)c2)c1)Nc1ccccc1Cl
remaining activity (enzyme activity, inhibitor; 5 µM): 99.5%

CC(C)(O)c1cncc(-c2nc3ccc(F)cc3n2C2CC2)c1
remaining binding (cell-free assay, competition with immobilised ligand; 1 µM): 100%

CC(C)(C)c1nc(-c2cccc(NS(=O)(=O)c3c(F)cccc3F)c2F)c(-c2ccnc(N)n2)s1
remaining activity (enzyme activity, inhibitor, radiometric; 1 µM): 78%

O=C(Nc1cnn(-c2csc(C(=O)NC3COC3)c2)c1)Nc1c(F)cccc1Cl
remaining activity (enzyme activity, inhibitor; 5 µM): 87.4%

Cn1cncc1C1=CN(c2ncnc3[nH]cnc23)CCS1
inhibition (enzyme activity, inhibitor, radiometric; 2 µM): 43%

N#CCCc1ccc2c(c1)-c1[nH]c3ccc([N+](=O)[O-])cc3c1CC(=O)N2
remaining signal (cell-free assay; 0.5 µM): 89.7%

CCN(CC)CCNC(=O)c1c(C)[nH]c(/C=C2\C(=O)Nc3ccc(F)cc32)c1C
inhibition (enzyme activity, inhibitor; 0.3 µM): -7%

O=C(NCc1ncc(C(F)(F)F)cc1Cl)c1ccc2c(c1)C1(CCS(=O)(=O)CC1)[C@H](C1CC1)N2S(=O)(=O)c1ccc(F)cc1
remaining binding (cell-free assay, competition with immobilised ligand; 1 µM): 100%

Cc1cc(NC(=O)c2cccc3cc(-c4cccc5[nH]nc(N)c45)ccc23)ccc1F
activity vs control (enzyme activity, inhibitor; 0.1 µM): 97%

Cc1ccc(Nc2nccc(N(C)c3ccc4c(C)n(C)nc4c3)n2)cc1S(N)(=O)=O
inhibition (enzyme activity, inhibitor; 10 µM): 67%

COc1cc(Cl)c(C(=O)N[C@@H](CN[C@H]2CC[C@@H](N)CC2)Cc2ccc(C#N)cc2)cc1-c1ccc(CN[C@H](C)c2ccc(C)cc2)o1
remaining activity (enzyme activity, inhibitor; 1 µM): 88%

CC(C)(O)[C@H]1CC[C@H](Nc2ccc3ncc(-c4cccc(C(F)(F)F)c4)n3n2)CC1
remaining activity (enzyme activity, inhibitor; 1 µM): 93.3%

CN1CC(Oc2cnc(C#N)cc2-c2ccn3nc(NC(=O)C4CC4)cc3c2)C1
inhibition (enzyme activity, inhibitor; 1 µM): 10%

C[C@H](c1ccnc(Nc2nc3ccc(-c4cc(N(C)C)ncn4)cc3[nH]2)c1)N1CCN(C(=O)CC(F)(F)F)CC1
remaining binding (cell-free assay, competition with immobilised ligand; 0.1 µM): 88%

CCN(CC)c1ccc(C2=NNC(=O)CC2C)cc1[N+](=O)[O-] (stereo not shown)
remaining activity (enzyme activity, inhibitor; 10 µM): 105%

O=C(NCCCC1CCCCC1)c1ccc(CNC(=O)c2cnn(-c3ccccc3)c2C(F)(F)F)cc1
remaining binding (cell-free assay, competition with immobilised ligand; 0.1 µM): 100%

CCCS(=O)(=O)Nc1ccc(F)c(C(=O)c2c[nH]c3ncc(-c4ccc(Cl)cc4)cc23)c1F
inhibition (enzyme activity, inhibitor; 1 µM): < 10%
